Key:
Aorta [1] = test: Vasorelaxant activity against KCl-induced contraction in Wistar rat aorta; assay type: functional, tissue-based
Summary of the method: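 Endothelium-intact aortic rings in physiological solution at 37 °C, gassed with 95% O2/5% CO2 and equilibrated 60 min. Compound added cumulatively (10^-6 to 10^-4 M; 0.3–3 or 0.3–10 µg/mL by solubility) on the plateau of 100 mM KCl depolarizing contraction. Response taken as % of initial KCl contraction. IC50 from sigmoidal fit, 95% CI, 3–6 determinations.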

HeLa = test: Cytotoxicity against human HeLa cells by MTT method; assay type: cell-based
Summary of the method: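 HeLa human cervix carcinoma cells; viability by MTT colorimetric assay. Absorbance expressed as percent of control, with camptothecin as positive control. IC50 given as mean ± SEM.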

Aorta [2] = test: Vasorelaxant activity against KCl-induced contraction in Wistar rat aorta at 10 ug/ml; assay type: functional; parameters: scale not given: the % may be the effect or the level left
Summary of the method: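 Rat aortic rings at 37 °C, gassed with 95% O2/5% CO2 and equilibrated 60 min; first contraction with 100 mM KCl depolarizing solution. After washing, rings were preincubated 30 min with compound at 10 µg/mL (max 3 µg/mL if poorly soluble; DMSO ≤0.1% in bath) and KCl contraction repeated. Inhibition versus the control contraction after 40 min incubation; mean ± SEM of n.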

IC50 (Aorta [1]) [µM]	SMILES	IC50 (HeLa) [µM]	Activity (Aorta [2]) [%]
> 80	C[C@@]12CC[C@H](O)[C@](C)(CO)[C@H]1CC[C@@]13CC4[C@H](C[C@H]12)[C@]4(C)C3	64	
	C[C@@H]1C(=O)[C@]23CC[C@H]4C(C)(C)C(=O)CC[C@]4(C)[C@H]2C[C@@H]1CC3=O	> 150	87.9
4.65	CC1(C)CCC[C@]2(C)[C@@H]1CC[C@@]13C(=O)C4[C@H](C[C@@H]21)[C@]4(C)[C@H]3O	138	17.9
	C[C@@]12CCC(=O)[C@](C)(CBr)[C@H]1CC[C@@]13C(=O)C4[C@H](C[C@H]12)[C@]4(C)C3=O	> 150	71.8
	CC1(C)CCC[C@]2(C)[C@@H]1CC[C@@]13[C@H](O)C[C@](C)(CC[C@@H]21)[C@H]3O	> 150	52.2
12.3	CO[C@]1(C)[C@@H](Br)CC[C@@]2(C)[C@@H]3C[C@H]4C5C(=O)[C@@]3(CC[C@@H]21)C(=O)[C@]54C	> 150	33
	CC1(C)C(=O)CC[C@]2(C)[C@@H]1CC[C@@]13C(=O)C4[C@H](C[C@H]12)[C@]4(C)C3=O	> 150	84.4
	CC1(C)CCC[C@]2(C)[C@@H]1CC[C@@]13[C@H](O)C4[C@H](C[C@@H]21)[C@]4(C)[C@H]3O	> 150	73.4
10	C[C@@H]1C[C@@H](O)[C@H]2[C@@](C)(CO)CCC[C@]2(C)[C@@]1(O)CCc1ccoc1 [MARRUBENOL]		7.9
> 80	C/C(=C\CO)CCC[C@H](C)CCC[C@H](C)CCCC(C)C [TRANS-PHYTOL]	46.6	81.4
> 80	CC1(C)C(=O)CC[C@@]2(C)[C@@H]3C[C@@H]4[C@@H]5C[C@@]3(CC[C@@H]12)C[C@@]45C	33.5	65.6
3.5	C=C1CCC[C@]2(C)[C@@H]1CC[C@@]13C(=O)C4[C@H](C[C@H]12)[C@]4(C)C3=O	128	9.2
	CC1(C)C(=O)CC[C@]2(C)[C@@H]1CC[C@@]13C(=O)C4[C@H](C[C@@H]21)[C@]4(C)[C@H]3O	> 150	92.7
	CC1(C)C(=O)CC[C@]2(C)[C@H]3C[C@@H]4C5C(=O)[C@]3(CC[C@@H]12)[C@@H](O)[C@]54C	> 150	90
	CC1(C)[C@H](O)CC[C@]2(C)[C@@H]1CC[C@@]13C(=O)C4[C@H](C[C@@H]21)[C@]4(C)[C@H]3O	> 150	90.3
	CC[C@@]1(O)C(=O)OCc2c1cc1n(c2=O)Cc2cc3ccccc3nc2-1 [CAMPTOTHECIN]	0.5	
	CC1(C)CCC[C@]2(C)[C@H]3C[C@@H]4C5C(=O)[C@]3(CC[C@@H]12)[C@H](I)[C@]54C	150	37.4

IC50 (Aorta [1]) [µM]	SMILES	IC50 (HeLa) [µM]	Activity (Aorta [2]) [%]
	C=C1[C@H]2CC[C@@]34C(=O)C5[C@H](C[C@H]3[C@]2(C)CC[C@@H]1O)[C@]5(C)C4=O	> 150	83.9
	C=C1C[C@]23CC[C@H]4C(C)(C)C(=O)CC[C@]4(C)[C@H]2C[C@@H]1CC3=O	> 150	60.6
> 80	CC1(C)[C@H]2CC[C@@]34CC5[C@H](C[C@H]3[C@]2(C)CC[C@@H]1O)[C@]5(C)C4	25.3	67.3
	CC1(C)C(=O)CC[C@@]2(C)[C@H]1CC[C@]13C(=O)C4[C@@H](C[C@@H]12)[C@]4(C)C3=O	> 150	91.4
	CC(C)(C)[Si](C)(C)O[C@@]12CC[C@@]3(C)[C@@H](CC[C@]45C(=O)C6[C@@H](C[C@@H]43)[C@@]6(C)C5=O)[C@]1(C)C2	> 150	
6.3	C[C@@]12CCC(=O)[C@](C)(CO)[C@H]1CC[C@@]13CC4[C@H](C[C@H]12)[C@]4(C)C3	40.4	17
> 80	C[C@@]1(C(O)CO)CC[C@@H]2C(O)(C1)C(O)C[C@H]1[C@@]2(C)CC[C@H](O)[C@]1(C)CO (some centres not stated)		
	CC1(C)CCC[C@]2(C)[C@H]3CC[C@]4(C)CC(=O)[C@]3(CC[C@@H]12)[C@H]4O	153	40.7
5.8	CC1(C)CCC[C@]2(C)[C@@H]1CC[C@@]13C(=O)C4[C@H](C[C@H]12)[C@]4(C)C3=O	118	14.5
9.75	C=C1[C@H]2CC[C@@]34C(=O)C5[C@H](C[C@H]3[C@]2(C)CC[C@@H]1Cl)[C@]5(C)C4=O	> 150	28.5
	C=C1[C@H]2CC[C@@]34C(=O)C5[C@H](C[C@H]3[C@]2(C)CC[C@@H]1Br)[C@]5(C)C4=O	> 150	65.5
	CC1(C)C(=O)CC[C@]2(C)[C@H]3C[C@@H]4C5C(=O)[C@]3(CC[C@@H]12)[C@H](I)[C@]54C	> 150	95.7
46.2	C=C[C@@]1(C)CC[C@H]2C(=CC[C@H]3C(C)(C)[C@@H](O)CC[C@]23C)C1 [ISOPIMARANE]	87.8	54.6
9.1	CC1(C)CCC[C@]2(C)[C@H]3C[C@@H]4C5C(=O)[C@]3(CC[C@@H]12)[C@@H](O)[C@]54C	> 150	22.1
	C[C@]12CCC(=O)[C@@](C)(CO)[C@@H]1CC[C@]13C(=O)C4[C@@H](C[C@@H]12)[C@]4(C)C3=O		93.1
	CC1=CCC[C@]2(C)[C@@H]1CC[C@@]13C(=O)C4[C@H](C[C@H]12)[C@]4(C)C3=O	125	
